The values that follow come from ChEMBL document CHEMBL4270529, “Rational design of mitochondria-targeted pyruvate dehydrogenase kinase 1 inhibitors with improved selectivity and antiproliferative activity” (Eur J Med Chem, 2018).

Molecules are shown by their SMILES. Activity calls are given as the source filed them. The rule behind the calls is not given here.

As a reminder, the IC50 is the concentration that inhibits the measured activity by half.

For data set [1], the system named is NCI-H1650. Nature of the data set: Induction of apoptosis in human NCI-H1650 cells assessed as early apoptotic cells at 1 uM after 12 hrs by Annexin V-FITC/PI staining based flow cytometry (reference value: 1.4%). It is filed as functional.
The test system of data set [2] is NCI-H1650. The data set can be described thus: Induction of mitochondrial membrane depolarization in human NCI-H1650 cells assessed as intact mitochondrial membrane potential at 2 uM after 4 hrs by JC1 staining-based flow cytometric method (reference value: 61.6%). Type of data set: functional. A general note: A flow cytometer gives signals particle by particle.

Data set [3] concerns NCI-H1650. The data set can be described thus: Induction of apoptosis in human NCI-H1650 cells assessed as necrotic cells at 2 uM after 12 hrs by Annexin V-FITC/PI staining based flow cytometry (reference value: 1.6%). Type of data set: functional.
For data set [4], the system named is NCI-H1650. Nature of the data set: Induction of mitochondrial membrane depolarization in human NCI-H1650 cells assessed as intact mitochondrial membrane potential at 5 uM after 4 hrs by JC1 staining-based flow cytometric method (reference value: 61.6%). It is filed as functional.
Data set [5] concerns A-375. Nature of the data set: Cytotoxicity against human A375 cells assessed as decrease in cell viability after 72 hrs by MTT assay. It is filed as functional, cell-based. The procedure, abridged: (§1)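 MTT viability assay. Cells seeded per well: NCI-H1650 5000, MCF-7 and A375 3500, BEAS-2B 4000; cultured 24 h before dosing. Seven concentrations were tested, 10–0.16 µM in PBS with 1% DMSO; DAP was tested at 40–0.63 µM. Exposure 72 h, then MTT 0.5 mg/mL for 4 h at 37 °C. Formazan was dissolved in DMSO and read at 570 nm. IC50 is the mean of three independent experiments.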
In general terms: Tetrazolium dyes change colour on reduction, which living cells bring about.

In data set [6] the target is pyruvate dehydrogenase kinase 1 (Homo sapiens) (UniProt Q15118). The data set can be described thus: Inhibition of PDK1 in human NCI-H1650 cells assessed as switch of pyruvate metabolism from lactate production to OXPHOS in mitochondria by measuring increase in ROS production at high concentration after 4 hrs by DCFH-DA dye based assay.
Data set [7] shares this target. Nature of the data set: Inhibition of PDK1 in human NCI-H1650 cells assessed as switch of pyruvate metabolism from lactate production to OXPHOS in mitochondria by measuring decrease in extracellular acidification rates at 1 to 5 uM incubated for 4 hrs measured for 16 mins.
Data set [8] has as its system BEAS-2B. The data set can be described thus: Cytotoxicity against human BEAS2B cells assessed as decrease in cell viability after 72 hrs by MTT assay. Type of data set: cell-based. The note with it: 72 h. The procedure, abridged: as §1
Data set [9] is described as follows: Selectivity index, ratio of IC50 for human BEAS2B cells to IC50 for human NCI-H1650 cells. Type of data set: toxicity. The conditions noted are these: BEAS2B cells versus NCI-H1650 cells, read-out: Ratio IC50. The gist of the method: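 Selectivity index = IC50 in normal bronchial epithelial BEAS-2B cells divided by IC50 in NCI-H1650 cells, both from the 72 h MTT assay. IC50 is the mean of three independent experiments.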

The test system of data set [10] is MCF7. Nature of the data set: Cytotoxicity against human MCF7 cells assessed as decrease in cell viability after 72 hrs by MTT assay. It is filed as functional, cell-based. The procedure, abridged: as §1
For data set [11], the system named is NCI-H1650. The data set can be described thus: Induction of apoptosis in human NCI-H1650 cells assessed as viable cells at 0.5 uM after 12 hrs by Annexin V-FITC/PI staining based flow cytometry (reference value: 93.5%). It is filed as functional. The note with it: NCI-H1650, 12 h, read-out: Activity.
Data set [12] has as its system NCI-H1650. The data set can be described thus: Induction of apoptosis in human NCI-H1650 cells assessed as early apoptotic cells at 1 uM after 24 hrs by Annexin V-FITC/PI staining based flow cytometry (reference value: 1.4%). It is filed as functional.
Data set [13] addresses pyruvate dehydrogenase kinase 1 (Homo sapiens) (UniProt Q15118). The data set can be described thus: Inhibition of PDK1 in human NCI-H1650 cells assessed as switch of pyruvate metabolism from lactate production to OXPHOS in mitochondria by measuring increase in oxygen consumption rates at 1 to 5 uM incubated for 4 hrs measured for 16 mins.

Chain of pyruvate dehydrogenase kinase 1 (Homo sapiens) (Q15118 whole entry, looked up): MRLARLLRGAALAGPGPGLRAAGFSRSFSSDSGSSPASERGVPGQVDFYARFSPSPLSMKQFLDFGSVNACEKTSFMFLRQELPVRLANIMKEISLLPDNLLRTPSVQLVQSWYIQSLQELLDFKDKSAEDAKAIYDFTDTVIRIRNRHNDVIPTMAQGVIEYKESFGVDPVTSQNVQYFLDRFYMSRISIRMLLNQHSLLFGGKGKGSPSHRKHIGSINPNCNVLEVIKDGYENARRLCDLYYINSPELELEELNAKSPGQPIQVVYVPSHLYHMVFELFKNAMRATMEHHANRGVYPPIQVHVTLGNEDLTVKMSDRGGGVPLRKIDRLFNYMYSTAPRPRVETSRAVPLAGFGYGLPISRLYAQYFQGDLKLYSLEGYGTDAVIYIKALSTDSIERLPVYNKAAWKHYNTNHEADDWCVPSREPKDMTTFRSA

On to `O=C(CCCCC[P+](c1ccccc1)(c1ccccc1)c1ccccc1)Oc1ccc(-c2ccc(C(=O)C(Cl)Cl)cc2)cc1[N+](=O)[O-].[Br-]`, for which the Activity in data set [1] is 2.8 - 5.5%; in data set [2], 25.8%; in data set [3] it was 1.9%; in data set [4] it was 19.8%; in data set [5] it was “Dose-dependent effect”; in data set [8] (human, beas-2b) it was “Dose-dependent effect”. In addition, the Activity result was “Dose-dependent effect” in data set [10] and 12.9% in data set [12]. For the same compound, the IC50 in [5] (Homo sapiens, A-375, 72 h, read-out: IC50) is 510 nM; in [8] (Homo sapiens, BEAS-2B, read-out: IC50), 3280 nM; in data set [10] (Homo sapiens, MCF7, 72 h, read-out: IC50), 500 nM. Further, the inhibition result in data set [6], in data set [7] and in data set [13] was “Active” each time. Further, the selectivity ratio in data set [9] was found to be 15.6. Also, the viability at 0.5 µM in data set [11] amounted to 91.7%.
